Hsp70 activator – transcriptional activators of Hsp70 | HeLa Hsp70 promoter luciferase reporter, luminescence; scaled: vehicle 0, proteasome-inhibitor control 100% | activation, % at 10 µM | hit rate 0.04% among 200,000;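 active = activation above the mean across all tested compounds plus 3 SD, cutoff set per campaign, cut at about 5.5% in these data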;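 note: 100% = MG132 at 30 µM as the positive control and 0% = DMSO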
ABHD5 PLIN5 PPI – blocks binding of human ABHD5 to perilipin-5; Q00G26+Q8WTS1; Split G. princeps luciferase complementation, luminescence, 4 h; inhibition, % at 4 µM; hit rate 0.78% among 360,000; AID 602281;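 active = inhibition above the mean inhibition across every tested compound plus 3 SD, cut at about 22% in these data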;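 note: 0% = DMSO only wells and the 100% control is not disclosed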
Target sequence (Q00G26 whole entry, looked up): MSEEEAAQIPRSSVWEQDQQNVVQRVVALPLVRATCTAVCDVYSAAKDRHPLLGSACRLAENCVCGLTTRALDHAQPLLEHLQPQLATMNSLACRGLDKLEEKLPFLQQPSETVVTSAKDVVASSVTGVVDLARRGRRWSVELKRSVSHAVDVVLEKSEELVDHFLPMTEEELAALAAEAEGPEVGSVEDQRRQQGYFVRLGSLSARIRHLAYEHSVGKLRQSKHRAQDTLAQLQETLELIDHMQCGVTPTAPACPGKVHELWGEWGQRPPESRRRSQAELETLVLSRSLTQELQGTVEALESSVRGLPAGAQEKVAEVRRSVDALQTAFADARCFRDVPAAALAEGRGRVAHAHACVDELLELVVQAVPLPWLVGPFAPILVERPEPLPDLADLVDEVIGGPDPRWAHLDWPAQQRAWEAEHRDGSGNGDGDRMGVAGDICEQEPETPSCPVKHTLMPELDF
Target sequence (Q8WTS1 whole entry, looked up): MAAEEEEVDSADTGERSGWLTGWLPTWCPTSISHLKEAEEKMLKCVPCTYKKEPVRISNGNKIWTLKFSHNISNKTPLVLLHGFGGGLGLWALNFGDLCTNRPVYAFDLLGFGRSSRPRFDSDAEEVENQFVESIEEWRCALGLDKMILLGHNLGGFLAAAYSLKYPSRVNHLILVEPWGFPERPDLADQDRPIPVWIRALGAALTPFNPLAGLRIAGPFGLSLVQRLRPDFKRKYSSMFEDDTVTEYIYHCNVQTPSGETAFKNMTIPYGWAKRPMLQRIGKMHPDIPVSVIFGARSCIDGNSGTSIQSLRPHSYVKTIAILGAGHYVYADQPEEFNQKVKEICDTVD
HIF act – HIF pathway transcriptional activation | U2OS HRE-luciferase reporter, luminescence; normalized: DMSO 0%, desferrioxamine 100% | activation, % at 7.5 µM (by protocol) | AID 1910 | hit rate 0.32% among 300,000;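 active = mean activation of at least 10% of the iron chelator positive control signal, with at least half of replicates also reaching 10%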
GAA850 FXN act – activators of GAA850 frataxin (FXN) promoter | HEK293 lucGAA850 FXN promoter luciferase reporter, 24 h; percent of 10 µM SAHA response | activation, % at 6 µM | hit rate 0.56% among 360,000;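 active = activation above the average of all compounds screened plus 3 SD, cutoff fixed separately per campaign, cut at about 7.5% in these data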;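 note: 0% = DMSO wells and 100% = 10 µM SAHA wells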
H9c2 TAG inh – reduces triacylglycerol accumulation in H9c2 cells; Nile Red lipid (TAG) fluorescence; cells loaded with 200 µM oleic acid; hit rate 0.66% among 230,000; AID 651582; inhibition, % at 12.5 µM;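 active = pattern-corrected inhibition of lipid staining of at least 50% with the nuclear-stain viability signal not falling by more than 50%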;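 note: 0% = DMSO wells and 100% = triacsin C control wells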
Rad51 HR inh – Rad51 (human) homologous recombination inhibition; Q06609; hRad51 DNA strand exchange, fluorescence dequenching; inhibition, % at 10 µM; hit rate 0.085% among 200,000; AID 1385;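 active = inhibition above 40% at the single screening dose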;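 note: 0% = DMSO control wells and 100% = blanks with heterologous ssDNA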
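Material: human Rad51–ssDNA filaments; Probe or stimulus: labelled 47-mer dsDNA for strand exchange; Doses: single 10 µM dose; Incubation: 37 °C 15-min filament assembly, 30-min compound preincubation, 15-min exchange; Technique: FRET fluorescence dequenching, excitation 485 nm, emission 520 nm; Measure: Fluorescence-based percent inhibition, control- and blank-normalised; Benchmarks: plate control and blank wells.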
ABHD5 PLIN5 conf – ABHD5-PLIN5 interaction inhibition, confirmed; shares compounds with ABHD5 PLIN5 PPI; biochemical ABHD5-PLIN5 interaction, luminescence; hit rate 67% among 2,200; inhibition, % at 4 µM; in the data active = inhibition above about 23%;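 note: 0% = DMSO vehicle wells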
HNF4 counter – active in HNF4 split-luciferase counter-screen for ABHD5-PLIN5 inhibitors; shares compounds with ABHD5 PLIN5 PPI; HNF4 dimerization, luminescence, biochemical; inhibition, % at 4 µM; hit rate 77% among 2,200; AID 651674;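 active = mean inhibition across replicate wells exceeding the computed hit threshold, cut at about 13% in these data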;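 note: light from luciferase halves that rejoin when HNF4 fusion proteins dimerize; 0% = DMSO only wells and the 100% control is not given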
The depositor's hits bear a star; i = inactive; . = no result shown. Shown are actives, neighbours in structure and some others; about 1.9% of the full set was active somewhere.

SMILES	Hsp70 activator	ABHD5 PLIN5 PPI	HIF act	GAA850 FXN act	H9c2 TAG inh	Rad51 HR inh	ABHD5 PLIN5 conf	HNF4 counter
CNS(=O)(=O)c1cccc(C(=O)OCC(=O)NC2CCCC(C)C2C)c1 (stereo unspecified)	.	-5.6	.	1.6	-9.3	.	.	.
N#Cc1cc2c(=O)n3ccccc3nc2n(Cc2ccco2)c1=NC(=O)c1ccco1	-0.5	49.9*	0.6	1.0	.	-9.2	7.5	25.9*
CCCCn1c(=NC(=O)c2ccco2)c(C(=O)OCC)cc2c(=O)n3cccc(C)c3nc21	.	36.5*	0.7	3.6	11.7	.	10.3	14.4*
COc1ccc(NS(=O)(=O)c2cc(NC(=O)c3ccco3)ccc2N2CCCCC2)cc1	-0.3	7.4	1.4	1.9	.	12.7	.	.
CCOC(=O)Cn1c(=N)n(CCOc2ccc3ccccc3c2)c2ccccc21	-0.4	25.1*	1.1	-4.4	17.3	-0.7	9.4	8.8
O=C(Nc1ccc(OC(F)(F)F)cc1)C1CCCCN1S(=O)(=O)c1ccccc1 (stereo unspecified)	.	-9.9	.	6.2	-19.1	.	.	.
CSc1nnc(-c2ccc(NC(=O)CCc3ccccc3)cc2)n1C	0.0	2.4	-0.1	5.5	16.8	.	.	.
CCC(c1ccccc1)c1noc(CCN(CC)CC)n1 (stereo unspecified)	.	60.2*	.	-0.3	-4.2	.	72.6*	31.9*
COc1cc(/C=N/Nc2nc(Nc3ccccc3)nc(-n3nc(C)cc3C)n2)cc(OC)c1OC	-0.3	-7.7	0.3	-5.2	.	2.7	.	.
Cc1ccsc1C(=O)N(C)CC(=O)Nc1ccccc1Br	.	4.4	.	0.4	-5.2	.	.	.
Cc1ccc(NS(=O)(=O)c2ccc(N3CCN(c4ccc(O)cc4)CC3)c([N+](=O)[O-])c2)c(C)c1	-0.2	35.2*	-0.3	0.2	.	13.6	12.0	10.3
NS(=O)(=O)c1ccc(CCNC(=O)c2cc(-c3ccco3)nc3ccccc23)cc1	.	25.2*	.	2.3	27.9	.	22.4*	22.1*
Cn1c(=O)c2c(ncn2CC(=O)N/N=C/C=C/c2ccco2)n(C)c1=O	.	30.7*	0.0	1.6	-0.6	-0.7	7.1	31.6*
CCc1cc2c(=O)n(Cc3ccco3)c(SCc3c(C)noc3C)nc2s1	-0.2	26.1*	0.0	-4.7	8.7	11.9	30.4*	50.7*
CCOC(=O)Cn1nc(Cc2ccccc2)c2ccccc2c1=O	-0.3	-0.3	-1.5	-1.3	24.1	-1.2	.	.
CC(Sc1nnnn1-c1ccc(O)cc1)C(=O)NNC(=O)c1ccc(F)cc1 (stereo unspecified)	.	-2.7	.	0.6	-10.2	.	.	.
Cc1ccc(-c2ccc(SCC(=O)Nc3cc(C)on3)nn2)cc1	0.0	55.1*	0.9	-0.6	-6.2	-4.5	2.6	0.8
C/C(=N\Nc1cc(C(F)(F)F)ccc1Cl)c1ccncc1	.	-1.2	0.0	1.3	.	.	.	.
CCCCn1c(N)c(N(CCC(C)C)C(=O)CCN2C(=O)C3CC=CCC3C2=O)c(=O)[nH]c1=O (stereo unspecified)	.	-3.7	0.6	-0.5	-7.1	.	.	.
CCCCn1c(N)c(N(CC(C)C)C(=O)Cc2ccc3c(c2)OCCO3)c(=O)[nH]c1=O	.	-1.6	-0.4	-1.1	-8.8	.	.	.
Cn1nc(C(=O)N2CCN(c3ccc([N+](=O)[O-])cc3)CC2)c2c1-c1ccccc1S(=O)(=O)C2	.	-1.9	.	-1.3	.	.	.	.
c1ccc(CSc2ncccn2)cc1	0.1	-8.8	.	0.4	.	6.4	.	.
O=C(Cn1cc(/C=C\[N+](=O)[O-])c2ccccc21)Nc1ccccc1	.	27.0*	-2.5	1.7	-13.4	0.9	96.0*	82.7*
CCc1ccc(S(=O)(=O)Nc2nnc(N)s2)cc1	.	-4.4	1.5	2.6	8.5	.	.	.
Cc1noc(C)c1NC(=O)N(C)C[C@H]1OCc2cnnn2CCCC(=O)N([C@@H](C)CO)C[C@H]1C	.	9.8	.	0.1	34.4	.	.	.
SMILES	Hsp70 activator	ABHD5 PLIN5 PPI	HIF act	GAA850 FXN act	H9c2 TAG inh	Rad51 HR inh	ABHD5 PLIN5 conf	HNF4 counter
CCOc1ccc(C(CN2CCOCC2)C(C)=O)cc1OC (stereo unspecified)	.	33.6*	.	.	.	.	12.3	57.4*
CN(c1ccccc1)S(=O)(=O)c1ccc(NC(=O)c2nc(S(C)(=O)=O)ncc2Cl)cc1	.	77.9*	-0.1	-14.1	.	.	91.1*	106.3*
O=C(NCc1ccco1)Nc1ccc2nsnc2c1	-0.2	38.0*	0.6	0.5	.	-6.3	50.4*	81.7*
O=C(O)CCc1ccc(-c2ccccc2)o1	-0.1	37.9*	-2.0	0.9	-0.4	2.7	23.7*	48.1*
Cn1ccc2c(N3CCCCC3)cc3c(c21)C1CCC3C1 (stereo unspecified)	.	-12.1	.	.	.	.	.	.
COc1ccc(C(=O)CC(SCC(NC(C)=O)C(=O)O)c2ccc(Cl)cc2)cc1OC (stereo unspecified)	.	38.1*	-0.2	3.6	.	.	23.5*	19.5*
CC(C)CCn1nc(C(=O)OCC(=O)NC(C)c2ccccc2)c2ccccc2c1=O (stereo unspecified)	.	-2.1	.	1.8	-2.1	.	.	.
COc1ccc(/C=N/Nc2ccc(C(=O)O)cc2)c(OC)c1OC	.	-0.5	0.9	5.2	.	.	.	.
CC(N)c1csc(NC(=O)c2cc(C(C)(C)C)nn2Cc2ccccc2)n1 (stereo unspecified)	.	-4.6	.	-3.2	28.1	.	.	.
C[C@H]1CN([C@@H](C)CO)C(=O)c2cccc(NC(=O)Nc3ccc(C(F)(F)F)cc3)c2O[C@H]1CN(C)C	.	28.3*	.	-1.1	27.5	.	13.0	3.1
O=C(N/N=C/c1ccccc1)c1ccco1	.	9.3	2.4	3.4	12.2	4.7	.	.
CCc1ccc(N2CC(C(=O)OCC(=O)NC3CC3)CC2=O)cc1 (stereo unspecified)	.	2.6	.	1.1	-3.1	.	.	.
O=S(=O)(c1ccc(Cl)cc1)N1CCN(Cc2ccncc2)CC1	.	-5.8	-0.4	1.4	.	.	.	.
CN(C)c1ccc(/C=C2/C[N+](C)(C)C/C(=C/c3ccc(N(C)C)cc3)C2=O)cc1	.	38.7*	.	-2.0	-54.3	.	49.7*	41.7*
CC1=C(CO)C(=O)OC([C@@H](C)C2CC[C@H]3C4C[C@H]5O[C@]56[C@@H](O)C=CC(=O)[C@]6(C)C4CC[C@]23C)C1 (stereo partly specified)	.	64.6*	-3.5	-13.4	.	-3.5	76.7*	76.6*
COc1cccc(/C=C2/CCC(CN(C)C)C2=O)c1 (stereo unspecified)	.	58.1*	.	0.9	0.4	.	101.0*	103.5*
Cc1cc(C)cc(N2C(=O)C=CC2=O)c1	.	35.1*	.	-2.0	-1.1	.	28.8*	88.5*
CC1(C)CC(=O)C(C(C2=C(O)CC(C)(C)CC2=O)c2cccs2)C(=O)C1 (stereo unspecified)	-0.1	40.6*	-0.1	1.7	.	.	64.3*	68.5*
Cc1ccc(CNC(=O)CSCc2ccccc2)cc1	-0.5	-4.6	0.6	1.1	6.4	4.1	.	.
CCOC(=O)C1CCN(Cc2cc(Cl)c3ccccc3c2O)CC1	.	65.9*	0.7	7.2	.	.	19.6	55.2*
